Reference: ChEMBL document CHEMBL1140337, “Synthesis and structure-activity relationships of a new series of retinoid-related biphenyl-4-ylacrylic acids endowed with antiproliferative and proapoptotic activity” (J Med Chem, 2005)

Assays:
IGROV-1 [1] = experiment: Concentration of compound required for inhibition of (IGROV-1) human ovarian carcinoma cell growth by 50%; type: functional, cell-based
How it was run: (§1)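 Ovarian carcinoma cells in log-phase growth seeded in duplicate; drug added 24 h after seeding, cells harvested after 72 h of exposure and counted with a cell counter. IC50 = concentration giving 50% fewer cells than untreated control. Where SD is reported, mean of three independent experiments.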

NB-4 = experiment: Concentration of compound required for inhibition of (NB4) human promyelocytic leukemia cell growth by 50%; type: functional, cell-based
How it was run: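 Leukemia cells exposed to drug for 24 h; growth inhibition assessed by cell counting at 72 h. IC50 = concentration reducing cell number 50% versus untreated control. Where SD is given, mean of three independent experiments.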

[2] = Concentration of compound required for inhibition of (IGROV-1/Pt1) human cisplatin resistant ovarian carcinoma cell growth by 50%; type: functional; how it was run: as §1
IGROV-1 [3] = experiment: Percent level of apoptosis induced by 72 hr of exposure with IC80 in (IGROV-1) human ovarian carcinoma cells; type: functional
[4] = target: T1, Retinoic acid receptor beta (Homo sapiens, UniProt P10826); experiment: Effective concentration against retinoic acid receptor beta in COS-7 cells co-expressing DR5-tk-CAT reporter; type: cell-based
T1 sequence (P10826 whole entry): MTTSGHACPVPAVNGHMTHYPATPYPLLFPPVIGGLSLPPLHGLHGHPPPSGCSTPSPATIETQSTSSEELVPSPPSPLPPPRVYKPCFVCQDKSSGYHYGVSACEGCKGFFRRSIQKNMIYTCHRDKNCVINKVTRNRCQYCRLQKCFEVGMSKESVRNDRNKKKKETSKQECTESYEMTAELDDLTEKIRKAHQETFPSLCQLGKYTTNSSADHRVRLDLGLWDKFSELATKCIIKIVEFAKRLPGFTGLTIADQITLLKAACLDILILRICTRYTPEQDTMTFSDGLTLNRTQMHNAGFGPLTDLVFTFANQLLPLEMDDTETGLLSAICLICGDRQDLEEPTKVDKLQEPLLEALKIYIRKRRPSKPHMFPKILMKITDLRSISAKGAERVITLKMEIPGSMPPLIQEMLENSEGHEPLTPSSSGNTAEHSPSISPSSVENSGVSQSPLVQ
How it was run: (§2)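 COS-7 cells transfected with the relevant RAR isoform (alpha, beta or gamma) plus a DR5-tk-CAT reporter. 24 h post-transfection, cells treated 24 h with increasing compound concentrations. CAT activity measured in cell extracts, normalized to a beta-galactosidase transfection control.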

[5] = Effective concentration against retinoic acid receptor alpha in COS-7 cells co-expressing DR5-tk-CAT reporter; type: cell-based; how it was run: as §2
[6] = Effective concentration against retinoic acid receptor gamma in COS-7 cells co-expressing DR5-tk-CAT reporter; type: cell-based; how it was run: as §2
[7] = Percent level of apoptosis induced by 72 hr of exposure with IC80 in (IGROV-1/Pt1) human cisplatin resistant ovarian carcinoma cells; type: functional
[8] = Effective concentration against retinoic acid receptor gamma in COS-7 cells co-expressing DR5-tk-CAT reporter; value range (0.6-1.5); type: cell-based; how it was run: as §2
[9] = Effective concentration against retinoic acid receptor alpha in COS-7 cells co-expressing DR5-tk-CAT reporter; value range (5.6-59.1); type: cell-based; how it was run: as §2
[10] = target: T1, Retinoic acid receptor beta; experiment: Effective concentration against retinoic acid receptor beta in COS-7 cells co-expressing DR5-tk-CAT reporter; value range (7.5-41.1); type: cell-based; how it was run: as §2
[11] = Effective concentration against retinoic acid receptor gamma in COS-7 cells co-expressing DR5-tk-CAT reporter; value range (0.1-0.5); type: cell-based; how it was run: as §2
[12] = target: T1, Retinoic acid receptor beta; experiment: Effective concentration against retinoic acid receptor beta in COS-7 cells co-expressing DR5-tk-CAT reporter; value range (3.9-7.2); type: cell-based; how it was run: as §2
[13] = Effective concentration against retinoic acid receptor alpha in COS-7 cells co-expressing DR5-tk-CAT reporter; value range (4.6-8.9); type: cell-based; how it was run: as §2
[14] = Effective concentration against retinoic acid receptor gamma in COS-7 cells co-expressing DR5-tk-CAT reporter; value range (0.8-2.4); type: cell-based; how it was run: as §2
[15] = Effective concentration against retinoic acid receptor alpha in COS-7 cells co-expressing DR5-tk-CAT reporter; value range (13.9-29.7); type: cell-based; how it was run: as §2
[16] = target: T1, Retinoic acid receptor beta; experiment: Effective concentration against retinoic acid receptor beta in COS-7 cells co-expressing DR5-tk-CAT reporter; value range (6.1-9.8); type: cell-based; how it was run: as §2
[17] = Effective concentration against retinoic acid receptor gamma in COS-7 cells co-expressing DR5-tk-CAT reporter; value range (0.1-0.3); type: cell-based; how it was run: as §2
[18] = target: T1, Retinoic acid receptor beta; experiment: Effective concentration against retinoic acid receptor beta in COS-7 cells co-expressing DR5-tk-CAT reporter; value range (0.1-0.3); type: cell-based
[19] = Effective concentration against retinoic acid receptor alpha in COS-7 cells co-expressing DR5-tk-CAT reporter; value range (0.1-0.4); type: cell-based; how it was run: as §2

Row | Compound | IC50 (IGROV-1 [1]) [µM] | IC50 (NB-4) [µM] | IC50 [2] [µM] | Apoptosis (IGROV-1 [3]) [%] | further results
1 | O=C(O)/C=C/c1ccc(-c2ccc(O)c(C34CC5CC(CC(C5)C3)C4)c2)c(Cl)c1 | 0.58 | 0.2 | 0.73 | 74 | 
2 | COC(=O)/C=C/c1ccc(-c2ccc(O)c(C34CC5CC(CC(C5)C3)C4)c2)cc1 | 0.61 | 18.2 | 3.5 |  | 
3 | O=C(O)/C=C/c1ccc2c(ccc3cc(O)c(C45CC6CC(CC(C6)C4)C5)cc32)c1 | 2.2 | 1.5 | 2.1 |  | 
4 | O=P(O)(O)/C=C/c1ccc(-c2ccc(O)c(C34CC5CC(CC(C5)C3)C4)c2)cc1 | > 20 | > 200 | > 20 |  | 
5 | C/C(=C\c1ccc(-c2ccc(O)c(C34CC5CC(CC(C5)C3)C4)c2)cc1)C(=O)O | 7.19 | 2.3 | 10 |  | 
6 | O=C(O)/C=C/c1ccc(-c2ccc(O)cc2)cc1 | 89 | 78.7 | 156 | 3 | EC50 [4]: > 100 µM; EC50 [5]: > 100 µM; EC50 [6]: > 100 µM; Apoptosis [7]: 1%
7 | CC(C)(C)c1cc(-c2ccc(/C=C/C(=O)O)cc2)ccc1O | 30 | 42.3 | 30 |  | 
8 | Nc1ccccc1NC(=O)/C=C/c1ccc(-c2ccc(O)c(C34CC5CC(CC(C5)C3)C4)c2)cc1 | 2.1 | 1.8 | 2 | 8 | EC50 [8]: 0.9 µM; EC50 [9]: 18.2 µM; EC50 [10]: 17.6 µM
9 | O=C(O)C#Cc1ccc(-c2ccc(O)c(C34CC5CC(CC(C5)C3)C4)c2)cc1 | 1.15 | 1.2 | 1.52 | 52 | 
10 | O=C(O)/C=C/c1ccc(-c2ccc(O)c(CC3CCCCC3)c2)cc1 | 2.58 | 2.2 | 2.3 | 25 | EC50 [11]: 0.2 µM; EC50 [12]: 5.3 µM; EC50 [13]: 6.4 µM; Apoptosis [7]: 9%
11 | CC1(c2cc(-c3ccc(/C=C/C(=O)O)cc3)ccc2O)CCCCCCCCCCC1 | 3.57 |  |  |  | 
12 | O=C(O)c1ccc(-c2ccc(O)c(C34CC5CC(CC(C5)C3)C4)c2)cc1 | > 3 | 35.2 | > 3 |  | 
13 | O=C(/C=C/c1ccc(-c2ccc(O)c(C34CC5CC(CC(C5)C3)C4)c2)cc1)Nc1ccc(O)cc1 | 6.6 | 2 | 10.5 | 2 | EC50 [14]: 1.4 µM; EC50 [15]: 20.3 µM; EC50 [16]: 7.7 µM
14 | O=C(O)/C=C/c1ccc(-c2ccc(O)c(-c3ccccc3)c2)cc1 | 19 | 45.3 | 12.5 | 7 | EC50 [4]: > 100 µM; EC50 [5]: > 100 µM; EC50 [6]: > 100 µM; Apoptosis [7]: 1%
15 | CCOP(=O)(/C=C/c1ccc(-c2ccc(O)c(C34CC5CC(CC(C5)C3)C4)c2)cc1)OCC | 19.7 | 1.7 | > 20 |  | 
16 | O=C(O)/C=C/c1ccc(-c2ccc(O)c(Cl)c2)cc1 | 26 |  |  |  | 
17 | OC/C=C/c1ccc(-c2ccc(O)c(C34CC5CC(CC(C5)C3)C4)c2)cc1 | 10.8 | 9.1 | 10.6 |  | 
18 | O=C(O)/C(F)=C/c1ccc(-c2ccc(O)c(C34CC5CC(CC(C5)C3)C4)c2)cc1 | 0.37 | 0.081 | 0.63 |  | 
19 | O=Cc1cc(/C=C/C(=O)O)ccc1-c1ccc(O)c(C23CC4CC(CC(C4)C2)C3)c1 | 1.28 | 1.05 | 2.63 | 44 | 
20 | O=C(O)C1CC1c1ccc(-c2ccc(O)c(C34CC5CC(CC(C5)C3)C4)c2)cc1 (stereo not given) | > 20 | 39.4 | > 20 |  | 
21 | C/C(=C\C(=O)O)c1ccc(-c2ccc(O)c(C34CC5CC(CC(C5)C3)C4)c2)cc1 | 9.97 | 6.7 | 16.6 | 26 | 
22 | Cc1cc(O)c(C23CC4CC(CC(C4)C2)C3)cc1-c1ccc(/C=C/C(=O)O)cc1 | 1.14 | 1.7 | 2.92 |  | 
23 | O=C(O)/C(F)=C\c1ccc(-c2ccc(O)c(C34CC5CC(CC(C5)C3)C4)c2)cc1 | > 3 | 22.4 | > 3 |  | 
24 | O=C(O)/C=C/c1ccc(-c2cc(O)cc(C34CC5CC(CC(C5)C3)C4)c2)cc1 | 1.31 | 1.2 |  |  | 
25 | N#C/C=C/c1ccc(-c2ccc(O)c(C34CC5CC(CC(C5)C3)C4)c2)cc1 | 8.3 | 14.3 | 12.7 | 2 | 
26 | O=C(O)/C=C/c1ccc(-c2ccc(C34CC5CC(CC(C5)C3)C4)c(O)c2)cc1 | 6.13 | > 10 |  | 23 | 
27 | O=C(O)/C=C/c1ccc(-c2ccc(O)c(C34CC5CC(CC(C5)C3)C4)c2)cc1F | 0.2 | 0.17 | 0.43 | 47 | 
28 | O=C(O)CCc1ccc(-c2ccc(O)c(C34CC5CC(CC(C5)C3)C4)c2)cc1 | 48.4 | 63.6 | 44.5 | 26 | 
29 | O=C(O)/C=C/c1ccc(-c2ccc(O)c(C34CC5CC(CC(C5)C3)C4)c2)cc1 [ADAROTENE] |  | 0.082 | 0.4 | 65 | EC50 [17]: 0.1 µM; EC50 [18]: 0.2 µM; EC50 [19]: 0.2 µM; Apoptosis [7]: 30%
30 | O=C(O)c1ccc2cc(-c3ccc(O)c(C45CC6CC(CC(C6)C4)C5)c3)ccc2c1 [O-DEMETHYLATED ADAPALENE] |  | 0.4 | 0.62 | 38 | Apoptosis [7]: 25%
